Assay results reported in the EternaBench riboswitch data.

Legend:
MS2 coat protein [1] = assay: apparent Kd, MS2 coat protein; higher = weaker binding; RNA-MaP array; theophylline 2 mM where present
Outline: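 Apparent Kd: the median of filtered binding-curve fits from single clusters. Designs were transcribed on Illumina sequencing-chip clusters by stalled E. coli RNA polymerase and titrated with SNAP-549-labelled MS2 coat protein from 0.7 or 1.5 nM, doubling to 3 µM, in 100 mM Tris-HCl pH 7.5, 80 mM KCl, 4 mM MgCl2, BSA, DTT, yeast tRNA and Tween-20. Each series ran without and then with constant ligand, and green signal was normalised to red-channel RNA signal and control-cluster median Fmax.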

MS2 coat protein [2] = assay: apparent Kd, MS2 coat protein; higher = weaker binding; RNA-MaP array
Outline: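 Incubations were done at room temperature with fluorescently labeled MS2 coat protein at 1.5 nM to 3 μM and designed RNAs transcribed on an Illumina sequencing chip from sequenced DNA templates, with or without input ligand. Apparent Kd is the median of binding curves fitted for each cluster. Designs with fewer than 10 measured clusters were excluded.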

[3] = designed as: ON switch for theophylline, no ligand
[4] = ligand present: theophylline, designed as: ON switch for theophylline
[5] = designed as: OFF switch for theophylline, no ligand
[6] = ligand present: theophylline, designed as: OFF switch for theophylline
[7] = designed as: OFF switch for flavin mononucleotide, no ligand
[8] = ligand present: flavin mononucleotide, designed as: OFF switch for flavin mononucleotide
[9] = designed as: ON switch for flavin mononucleotide, no ligand
[10] = ligand present: flavin mononucleotide, designed as: ON switch for flavin mononucleotide

Sequence | apparent Kd (MS2 coat protein [1]; [3]) | apparent Kd (MS2 coat protein [1]; [4]) | apparent Kd (MS2 coat protein [1]; [5]) | apparent Kd (MS2 coat protein [1]; [6]) | further results
UUAAAUGUGACGGAUACCAGCGUGUUGUAGAACAUGAGGAUCACCCAUGUAGUGAUCAAGCGCCCUUGGCAGCUGGUAUGUUUGA | 191 nM | 300 nM | – | – | –
AUGUAAGUGGUGUCACUGUGGUCUAGUGAUACCAGUAUCGAAAGAUACCCUUGGCAGCGCUAGAACAUGAGGAUCACCCAUGUUU | – | – | 68.8 nM | 34.3 nM | –
GCACUACAUGAGGAUCACCCAUGUGCAGAUACCAGAGGUGUAUGCCUCCCUUGGCAGCUGAGUAGCUCUGGAGGCCUAUUGGUUU | 15 nM | 19.1 nM | – | – | –
ACAUGAGGAUCACCCAUGUUCCUCAUUGAUACCAGUGAAUUUAGACGCCCUUGGCAGCGAGUUUUUUUAUAAGAAGUUUUUUUUU | – | – | 660 nM | 1310 nM | –
UGUAACAUGAGGAUCACCCAUGUGAGUGAUACCAGAUAAGUAGUAGUCCCUUGGCAGCAUAUUGGGCGAGUGUAUAGUCUAUACG | 157 nM | 179 nM | – | – | –
ACUCGGUAUGUCUAAUACCGAGAGUAUGAUACCAGUAUGGUGACAUACCCUUGGCAGCAUGGGACAUGAGGAUCACCCAUGUGUU | 538 nM | 505 nM | – | – | –
UUUACAUGAGGAUCACCCAUGUGCCAUGAUACCAGACAUGAAAAUGUCCCUUGGCAGCAUGAGUGAUGCAUCCGAAAGGAUGUUU | 81.6 nM | 611 nM | – | – | –
ACGAACGAUAGUGAUACCAGACGUACAUGAGGAUCACCCAUGUUAUACACAUGGUUUAUUGUCCCUUGGCAGCACGUUAAGUUCG | – | – | 274 nM | 295 nM | –
UCGUGUAUUUCGGAUACCAGUGAAAUCGAUACAUGAGGAUCACCCAUGUGAGAGGAUGUACACCCUUGGCAGCUGUCUGUAUCUG | 16.3 nM | 15.2 nM | – | – | –
AAACGUUGCUGCGAUACCAGACAUGAGGAUCACCCAUGUACCAAGGUAAGAAAAUAACAUGUCCCUUGGCAGCGCAGCAACGAAA | – | – | 15.4 nM | 412 nM | –
GCUGUAAGUGCAGAUACCAGCAAGUGAUAUUUCAUAUGACAUGAGGAUCACCCAUGUAACUGCCCUUGGCAGCUGCACUUACAGC | 213 nM | 24.9 nM | – | – | –
AUAAGUAAUGUUUCGUGUUUUAUUACAGAUACCAGACUAUACGUUGUCCCUUGGCAGCUGGAUUACAUGAGGAUCACCCAUGUUG | – | – | 19.5 nM | 35.1 nM | –
UUCUGGACCCGUGAUACCAGAGACAUGAGGAUCACCCAUGUACAUGAGGAUCACCCAUGUCUCCCUUGGCAGCACUGCAGGGAGC | – | – | 115 nM | 875 nM | –
AUUUAUUGUCGUGAUACCAGACAUACAUGAGGAUCACCCAUGUUAAGUAACUUUUUUCAGGUCCCUUGGCAGCACUUUUUAAUUA | 17.3 nM | 13.9 nM | – | – | –
AUCUCAUAGAGUGAUACCAGACUACAUGAGGAUCACCCAUGUUAGAUUUAAAUAUCAUUUGUCCCUUGGCAGCACAUUAAGUACA | 12.9 nM | 11.5 nM | – | – | –
UAAAUAAUCUGGGUGUAGGUAAUAACAGAUACCAGCCAGAUAACUGGCCCUUGGCAGCUGAUAACAUGAGGAUCACCCAUGUAAA | 80.5 nM | 224 nM | – | – | –
UGUAACAUGAGGAUCACCCAUGUGAGUGAUACCAGAUUAGUAGUAGUCCCUUGGCAGCAUAUUGGGCGAGUGUAUAGUCUAUGCG | 165 nM | 221 nM | – | – | –
CUCCGAGGCUAUACUAUACGCCUUUGUGAUACCAGAAUAAAUAUAUUCCCUUGGCAGCAUCACAUGAGGAUCACCCAUGUGCCAU | 11.7 nM | 18 nM | – | – | –
UAUAGUGUGAUGGAUACCAGCAGAGAAAACGUUUAUCCUAACAUGAGGAUCACCCAUGUAUGCCCUUGGCAGCUGUUGUGUUAUA | – | – | 31.7 nM | 31.8 nM | –
UUAAUGGAGCUUUUAUUUACGAUUUCUGAUACCAGUGUUUCAUUUCACCCUUGGCAGCAGUGACAUGAGGAUCACCCAUGUAAUA | 25.7 nM | 22.8 nM | – | – | –
UGAUCCUACAGAGAUACCAGUGCCACUGAGUGACCAGACACAUGAGGAUCACCCAUGUAACACCCUUGGCAGCUCAACUAGAGGG | 20.4 nM | 69.7 nM | – | – | –
ACUAGCGCACAUGAUACCAGCGACAUGAGGAUCACCCAUGUACGGCGUGUAUCGAAAGGUUGCCCUUGGCAGCAUGAUAGCGCUG | – | – | 13.9 nM | 255 nM | –
AGACAUGAGGAUCACCCAUGUAGUAUGGAUACCAGAUCCAGAUUUAUCCCUUGGCAGCUGUGGUACAGCGUUGCAUCGCUCCUAG | – | – | 32.3 nM | 34.5 nM | –
UGACAUUGCUCAGAUACCAGACAUGAGGAUCACCCAUGUACCGAGGUACCCGAAAGGAAUGUCCCUUGGCAGCUGAGCAAUGUCU | – | – | 10.9 nM | 152 nM | –
GAUGAUAUUGCAGAUACCAGACACAUGAGGAUCACCCAUGUCGCUGGGUUACUGGGUCGUGUCCCUUGGCAGCUGCGAUAUCAUC | – | – | 44 nM | 339 nM | –
CCAUAAGUAACUGAUACCAGUGUACUGACAUGAGGAUCACCCAUGUUGGGUUUUGUUGUACACCCUUGGCAGCAGAAUCUUGUGG | – | – | 63 nM | 90.3 nM | –

Sequence | apparent Kd (MS2 coat protein [1]; [3]) | apparent Kd (MS2 coat protein [1]; [4]) | apparent Kd (MS2 coat protein [1]; [5]) | apparent Kd (MS2 coat protein [1]; [6]) | further results
UAUAUAUAUAUUGAUACCAGCAGAGAAAACGUUUAUCCUAACAUGAGGAUCACCCAUGUAUGCCCUUGGCAGCGGUAUAUAUAUA | – | – | 25.7 nM | 38 nM | –
ACUCGGUGUUUGUUGCUCCGAGUGUAUGAUACCAGUUAGUUUUAUGGCCCUUGGCAGCAUAGGACAUGAGGAUCACCCAUGUGUU | 32.6 nM | 45.7 nM | – | – | –
AUAACAUGAGGAUCACCCAUGUAAGCAGAUACCAGCUAGGAAACUAGCCCUUGGCAGCUGCAAGGUGAUCCUAAUGCAGCUGCAA | – | – | 154 nM | 119 nM | –
AGCUCAGAGAGUGAUACCAGACUACAUGAGGAUCACCCAUGUUACUUUUAAAUAUCAUGAGUCCCUUGGCAGCACAAGAAGAGCA | – | – | 81 nM | 168 nM | –
AGCCUCAUACAUGAGGAUCACCCAUGUGAUACCAGUCAGGAAACUGACCCUUGGCAGCGCAUGAGGAUCACCCAUGUGCGAGGCA | – | – | 43.5 nM | 192 nM | –
GCACCAGGUACGGAUACCAGCUAUAGGCCCAAUGGGCGACAUGAGGAUCACCCAUGUGAUGGCCCUUGGCAGCUGUACCUGGUGC | 211 nM | 24.1 nM | – | – | –
UUAUUUAUAAUGGAUACCAGUCGUAUGGCCCGGAAUCCUGACAUGAGGAUCACCCAUGUCGACCCUUGGCAGCUGUUAUGGGUUU | – | – | 14.5 nM | 24.6 nM | –
AGCAUGUUAUCAGAUACCAGACAUCUUUUAAAACAUAUUACAUGAGGAUCACCCAUGUUGGUCCCUUGGCAGCUGAAAUAUUUCA | 272 nM | 39.8 nM | – | – | –
CAUAUUGUAACUGAUACCAGUGUACUGACAUGAGGAUCACCCAUGUUGGGUUUUGUUGUACACCCUUGGCAGCAGAAUCAAUAUG | – | – | 68.7 nM | 89.2 nM | –
AGACAUGAGGAUCACCCAUGUAGCAUGGAUACCAGAUCCAGAUUUAUCCCUUGGCAGCUGUGGUAAAGUGAUGGAUUGCUCCUAG | – | – | 44.3 nM | 55.5 nM | –
UCAUUUGAGUGAGAUGUAAGGUAUCAUGAUACCAGUAGAUAAUUAUACCCUUGGCAGCAUAACAUGAGGAUCACCCAUGUACAUG | – | – | 22.8 nM | 24.2 nM | –
GAUGAACUAUUUGAUACCAGACUACAUGAGGAUCACCCAUGUGAGUUUCGUCCUCUGCCAGUCCCUUGGCAGCAAAUAGUUUAUC | – | – | 18.9 nM | 194 nM | –
CGGUUUGUGAUGGAUACCAGCAGAGAAAAUGUUUAUCCUAACAUGAGGAUCACCCAUGUGUGCCCUUGGCAGCUGUUGUGGGCUG | – | – | 50.5 nM | 84.9 nM | –
UACACAUGACAUGAUACCAGCCCAUGUGAACAUGAGGAUCACCCAUGUAUGAGGACAUGAGGCCCUUGGCAGCAUGUAUACAUGA | 10.2 nM | 10.2 nM | – | – | –
UCUUUCUAUAGUGAUACCAGACGUACAUGAGGAUCACCCAUGUUACAUUCUUGGUUAAAAGUCCCUUGGCAGCACGAUUUGUUCG | – | – | 9.51 nM | 10.2 nM | –
GCACCAGGUACGGAUACCAGACGUUGCCAAACAGGGUGACAUGAGGAUCACCCAUGUACUGUCCCUUGGCAGCCGUACCUGGUGC | – | – | 22.3 nM | 653 nM | –
AAGCUGACAAGAAGGUGUUCCUAAGCUGAUACCAGCCUGGAAACAGGCCCUUGGCAGCAGCACAUGAGGAUCACCCAUGUAAUAA | – | – | 118 nM | 79.2 nM | –
CCCGGUGAUGUCAAACAUGAGGAUCACCCAUGUCUUCACCAUAGAAGGCGCUUUAUUCUAGCUAGCGAGGAUAUAUGGUUUCAG | – | – | – | – | apparent Kd (MS2 coat protein [2]; [7]): 39.6 nM; apparent Kd (MS2 coat protein [2]; [8]): 44.6 nM
CUCAUGAGGAAGAAGGAUUAGGUCAGUGCAGUAAUAGGAUAUUCGUAACACAUGAGGAUCACCCAUGUCUACUCCGGAGCGACA | – | – | – | – | apparent Kd (MS2 coat protein [2]; [9]): 182 nM; apparent Kd (MS2 coat protein [2]; [10]): 81.1 nM
GACGCUGCAGGAUAUACUACGAGACUCACCCACAUUAUAUGACAUGAGGAUCACCCAUGUAGAAGGGCAAUGUG | – | – | – | – | apparent Kd (MS2 coat protein [2]; [7]): 10.4 nM; apparent Kd (MS2 coat protein [2]; [8]): 12.6 nM
UCUCAAAUAAAUAUCAUACAUGAGGAUCACCCAUGUCACCGAUAGGAUAUGCGCGUUUCCCACCUGCAGAAGGAUCAAACUGUA | – | – | – | – | apparent Kd (MS2 coat protein [2]; [9]): 15.4 nM; apparent Kd (MS2 coat protein [2]; [10]): 13.4 nM
UACAUGAGGAUCACCCAUGUCAAACCGUUCUAGGACUAGGUAAGAAGGGUCAUCCUACAAUGUUGACAGGAUAUUACGUAGCUG | – | – | – | – | apparent Kd (MS2 coat protein [2]; [9]): 348 nM; apparent Kd (MS2 coat protein [2]; [10]): 71.3 nM
CGAAAACAUGAGGAUCACCCAUGUUAGGAUAUGAGGAUGGUAUAGUAUACGGUGUAGAUCAGAAGGAACGGUGG | – | – | – | – | apparent Kd (MS2 coat protein [2]; [7]): 11.4 nM; apparent Kd (MS2 coat protein [2]; [8]): 11.6 nM
UAUCUACUAUGAGGAUAUCGACAAUGGAUGAACAUGAGGAUCACCCAUGUAACUCAUGGUCCCUUCGAGAAGGCAUGCUAUAAC | – | – | – | – | apparent Kd (MS2 coat protein [2]; [7]): 55 nM; apparent Kd (MS2 coat protein [2]; [8]): 59.5 nM
CAUAUGUUAGGAUAUAAGUUUAGAUCAUGCGUGUUUAUGGCUUAGAAGGAACAUGAGGAUCACCCAUGUAACAG | – | – | – | – | apparent Kd (MS2 coat protein [2]; [7]): 21.2 nM; apparent Kd (MS2 coat protein [2]; [8]): 22.3 nM
